Laboratory results from ChEMBL document CHEMBL1149639, “Anti-tumor agents 255: novel glycyrrhetinic acid-dehydrozingerone conjugates as cytotoxic agents” (2007).
pEC50: −log10 of the molar value. The source made the active and inactive calls. The rule behind the calls is not given here.

Tests used:
Assay type in all cases: functional
KB [1] = test: Cytotoxicity against human KB cells by sulforhodamine B assay; conditions: for pEC50: read-out: ED50 (the source's name)
How it was run: (§1)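 Sulforhodamine B assay after Rubinstein et al. Cells grown at 37 °C, humidified 5% CO2, in RPMI-1640 with 10% (v/v) FBS and 100 μg/mL kanamycin. Seeding density set per line to give final A562 of 1-2.5. Stocks in DMSO, final DMSO <1% (v/v). Two-day drug exposure, absorbance at 562 nm. ED50 (50% absorbance reduction vs untreated) interpolated from dose-response. Tests in duplicate.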

KB-VIN [2] = test: (§2) Cytotoxicity against human KB-VIN cells by sulforhodamine B assay; how it was run: as §1
KB [3] = test: Cytotoxicity against human KB cells; conditions: for pEC50: read-out: ED50 (the source's name); how it was run: as §1
KB-VIN [4] = test: (§3) Cytotoxicity against human KB-VIN cells; how it was run: as §1
A549 = test: Cytotoxicity against human A549 cells; conditions: for pEC50: read-out: ED50 (the source's name); how it was run: as §1
1A9 = test: Cytotoxicity against human 1A9 cells; conditions: for pEC50: read-out: ED50 (the source's name); how it was run: as §1
HCT-8 = test: Cytotoxicity against human HCT8 cells; conditions: read-out: ED50 (the source's name); how it was run: as §1
ZR-75-1 = test: Cytotoxicity against human ZR751 cells; conditions: for pEC50: read-out: ED50 (the source's name); how it was run: as §1
PC-3 = test: Cytotoxicity against human PC3 cells; conditions: read-out: ED50 (the source's name); how it was run: as §1
DU-145 = test: Cytotoxicity against human DU145 cells; conditions: read-out: ED50 (the source's name); how it was run: as §1
LNCaP = test: Cytotoxicity against human LN-Cap cells; conditions: read-out: ED50 (the source's name); how it was run: as §1
[5] = as §3; conditions: KBVIN, read-out: ED50 (the source's name); how it was run: as §1
[6] = as §2; conditions: KBVIN, read-out: ED50 (the source's name); how it was run: as §1

| Structure (SMILES) | Activity (KB [1]) | Activity (KB-VIN [2]) | Activity (KB [3]) | Activity (KB-VIN [4]) | pEC50 (A549) | pEC50 (1A9) | pEC50 (HCT-8) | pEC50 (ZR-75-1) | pEC50 (PC-3) | pEC50 (DU-145) | pEC50 (LNCaP) | pEC50 (KB [3]) | pEC50 [5] | Activity (A549) | Activity (ZR-75-1) | pEC50 (KB [1]) | pEC50 [6] | Activity (1A9) |
| --- | --- | --- | --- | --- | --- | --- | --- | --- | --- | --- | --- | --- | --- | --- | --- | --- | --- | --- |
| COc1cc(/C=C/C(C)=O)ccc1O [DEHYDROZINGERONE] | inactive | inactive | inactive | inactive | < 4.28 | 4.47 | < 4.28 | < 4.28 | < 4.28 | < 4.28 | 4.29 |  |  |  |  |  |  |  |
| COc1cccc(/C=C/C(C)=O)c1OC(=O)[C@@]1(C)CC[C@]2(C)CC[C@]3(C)C(=CC(=O)[C@@H]4[C@@]5(C)CC[C@H](O)C(C)(C)[C@@H]5CC[C@]43C)[C@@H]2C1 |  |  |  |  | 5.66 | 6.10 | 5.72 | 5.52 | 5.96 | 5.44 | 5.55 | 6.10 | 5.55 |  |  |  |  |  |
| CC1(C)[C@@H](O)CC[C@]2(C)[C@H]3C(=O)C=C4[C@@H]5C[C@@](C)(C(=O)O)CC[C@]5(C)CC[C@@]4(C)[C@]3(C)CC[C@@H]12 [ENOXOLONE] | inactive | inactive |  |  |  | < 4.68 | 4.71 |  | < 4.68 | < 4.68 | < 4.68 | < 4.68 | < 4.68 | inactive | inactive |  |  |  |
| CC1(C)CC[C@]2(C(=O)O)CC[C@]3(C)C(=CC[C@@H]4[C@@]5(C)CC[C@H](O)C(C)(C)[C@@H]5CC[C@]43C)[C@@H]2C1 | inactive | inactive |  |  |  |  |  |  |  |  |  |  |  |  |  |  |  |  |
| C[C@H]1[C@H](C)CC[C@]2(C(=O)O)CC[C@]3(C)C(=CC[C@@H]4[C@@]5(C)CC[C@H](O)C(C)(C)[C@@H]5CC[C@]43C)[C@H]12 [URSOLIC ACID] |  |  |  |  |  |  |  |  |  |  |  |  |  |  |  | 5.08 | 5.09 |  |
| COc1cccc(/C=C/C(=O)c2ccccc2)c1OC(=O)[C@@]1(C)CC[C@]2(C)CC[C@]3(C)C(=CC(=O)[C@@H]4[C@@]5(C)CC[C@H](O)C(C)(C)[C@@H]5CC[C@]43C)[C@@H]2C1 |  |  |  | inactive | < 4.85 | 4.88 | < 4.85 | < 4.85 | 4.85 | < 4.85 | 4.85 | 5.00 |  |  |  |  |  |  |
| COc1cc(/C=C/C(C)=O)ccc1OC(=O)[C@]12CCC(C)(C)C[C@H]1C1=CC[C@@H]3[C@@]4(C)CC[C@H](O)C(C)(C)[C@@H]4CC[C@@]3(C)[C@]1(C)CC2 | inactive | inactive |  |  |  |  |  |  |  |  |  |  |  |  |  |  |  |  |
| COc1cccc2c1C(=O)c1c(O)c3c(c(O)c1C2=O)C[C@@](O)(C(=O)CO)C[C@@H]3O[C@H]1C[C@H](N)[C@H](O)[C@H](C)O1 [DOXORUBICIN] |  |  |  |  | 6.74 | 7.70 | 5.92 | 7.40 | 6.59 | 6.82 | 7.40 | 7.00 | 5.30 |  |  |  |  |  |
| COc1ccc(/C=C/C(C)=O)c(OC(=O)[C@@]2(C)CC[C@]3(C)CC[C@]4(C)C(=CC(=O)[C@@H]5[C@@]6(C)CC[C@H](O)C(C)(C)[C@@H]6CC[C@]54C)[C@@H]3C2)c1 |  |  |  |  | 4.81 | 5.23 | 5.59 | < 4.82 | 5.13 | < 4.82 | 5.72 | 5.21 | < 4.82 |  |  |  |  |  |
| COc1ccc(/C=C/C(=O)c2ccccc2)c(OC(=O)[C@@]2(C)CC[C@]3(C)CC[C@]4(C)C(=CC(=O)[C@@H]5[C@@]6(C)CC[C@H](O)C(C)(C)[C@@H]6CC[C@]54C)[C@@H]3C2)c1 |  |  |  |  |  |  | < 4.85 |  | < 4.85 | 4.89 | < 4.85 | < 4.85 | < 4.85 | inactive | inactive |  |  | inactive |
| COc1cc(/C=C/C(C)=O)ccc1OC(=O)[C@]12CC[C@@H](C)[C@H](C)[C@H]1C1=CC[C@@H]3[C@@]4(C)CC[C@H](O)C(C)(C)[C@@H]4CC[C@@]3(C)[C@]1(C)CC2 |  | inactive |  |  |  |  |  |  |  |  |  |  |  |  |  | 4.98 |  |  |
| COc1cc(/C=C/C(=O)c2ccccc2)ccc1OC(=O)[C@@]1(C)CC[C@]2(C)CC[C@]3(C)C(=CC(=O)[C@@H]4[C@@]5(C)CC[C@H](O)C(C)(C)[C@@H]5CC[C@]43C)[C@@H]2C1 |  |  | inactive | inactive | < 4.85 | < 4.85 | < 4.85 |  | < 4.85 | < 4.85 | < 4.85 |  |  |  | inactive |  |  |  |
| COc1cc(/C=C/C(C)=O)ccc1OC(=O)[C@@]1(C)CC[C@]2(C)CC[C@]3(C)C(=CC(=O)[C@@H]4[C@@]5(C)CC[C@H](O)C(C)(C)[C@@H]5CC[C@]43C)[C@@H]2C1 |  |  |  |  | 5.70 | 6.05 | 5.77 | 5.55 | 5.85 | 5.51 | 6.22 | 5.80 | 5.60 |  |  | 5.77 | 5.55 |  |
| CCOc1cccc(/C=C/C(C)=O)c1OC(=O)[C@@]1(C)CC[C@]2(C)CC[C@]3(C)C(=CC(=O)[C@@H]4[C@@]5(C)CC[C@H](O)C(C)(C)[C@@H]5CC[C@]43C)[C@@H]2C1 |  |  |  |  | 5.52 | 5.74 | 5.31 | 5.06 | 5.46 | < 4.82 | 5.17 | 5.54 | 4.88 |  |  |  |  |  |
| CC(=O)/C=C/c1cccc(F)c1OC(=O)[C@@]1(C)CC[C@]2(C)CC[C@]3(C)C(=CC(=O)[C@@H]4[C@@]5(C)CC[C@H](O)C(C)(C)[C@@H]5CC[C@]43C)[C@@H]2C1 |  |  |  |  | 5.49 | 5.89 | 5.66 | 5.57 | 5.80 | 5.57 | 5.36 | 5.52 | 5.06 |  |  |  |  |  |
| COc1ccc(/C=C/C(=O)c2ccccc2)cc1OC(=O)[C@@]1(C)CC[C@]2(C)CC[C@]3(C)C(=CC(=O)[C@@H]4[C@@]5(C)CC[C@H](O)C(C)(C)[C@@H]5CC[C@]43C)[C@@H]2C1 |  |  | inactive | inactive |  | < 4.85 | < 4.85 |  | 4.85 | < 4.85 | 4.85 |  |  | inactive | inactive |  |  |  |
| COc1ccc(/C=C/C(C)=O)cc1OC(=O)[C@@]1(C)CC[C@]2(C)CC[C@]3(C)C(=CC(=O)[C@@H]4[C@@]5(C)CC[C@H](O)C(C)(C)[C@@H]5CC[C@]43C)[C@@H]2C1 |  |  |  |  | 5.55 | 5.80 | 5.70 | 5.72 | 5.55 | 5.00 | 5.19 | 6.05 | 5.72 |  |  |  |  |  |
| CCOc1cc(/C=C/C(C)=O)ccc1OC(=O)[C@@]1(C)CC[C@]2(C)CC[C@]3(C)C(=CC(=O)[C@@H]4[C@@]5(C)CC[C@H](O)C(C)(C)[C@@H]5CC[C@]43C)[C@@H]2C1 |  |  |  |  | 5.77 | 5.96 | 5.57 | 5.28 | 5.48 | 5.24 | 5.96 | 5.74 | 5.77 |  |  |  |  |  |
